Data reported in ChEMBL document CHEMBL4513216, “Probing the Open Global Health Chemical Diversity Library for Multistage-Active Starting Points for Next-Generation Antimalarials” (ACS Infect Dis, 2020).

Experiment: Toxicity liver stage against HepG2, at 10uM
Type: cell-based
Parameters: test concentration 10 uM, cell line HepG2-A16-CD81EGFP
Conditions: human, HepG2-A16-CD81EGFP cells; read-out: INHIBITION
Procedure, shortened: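 Uninfected HepG2-A16-CD81EGFP cells, 3 × 10^3 per well, 1536-well, plated on prespotted compound at 10 μM final, parasite-free screening media added to match infected plates; puromycin 10 μM positive, DMSO 0.5% negative; run in parallel with 48 h PbLuc assay at 37 °C, 5% CO2; viability by CellTiter-Glo luminescence, normalized to controls.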
In the case of `CN(C)c1ncnc2c1CCN(S(=O)(=O)c1cccc(Cl)c1Cl)C2`, the cytotoxicity at 10 µM was 10.4%.
In the case of `O=C([C@H]1C[C@H]2CN(c3ncc(F)cn3)C[C@@H]1O2)N1CCCC1`, the cytotoxicity at 10 µM was -115%.
Molecule `CC(C)(C)OCCN(Cc1cccc(O)c1)C1CCC(O)CC1` (stereo not given) has a cytotoxicity at 10 µM of 8.22%.
In the case of `O=C(CCCc1nc2ccccc2[nH]1)N1CCCC1c1ccncc1` (stereo not given), the cytotoxicity at 10 µM was 3.79%.
With `Cc1cc(-c2cnc(N3CCCC(C)C3)nc2C(C)C)on1` (stereo not given) the cytotoxicity at 10 µM was 3.05%.
With `COC(=O)C(C)N(Cc1cc(=O)n(C)c(=O)n1C)C1CC1` (stereo not given) the cytotoxicity at 10 µM was -0.719%.
Molecule `Cc1ccc(OCC(O)CN(C)CC(=O)Nc2cc(C)on2)c(C)c1` (stereo not given) has a cytotoxicity at 10 µM of -17.3%.
`CC(=O)N1CCCn2nc(CNS(=O)(=O)N3CCCCCC3)cc2C1` gave a cytotoxicity at 10 µM of 3.74%.
For `CN(Cc1ccccc1CN1CCCC1)c1ncnc2[nH]ccc12`, the cytotoxicity at 10 µM was 8.53%.
Molecule `COc1ccc(C2OC(COc3ccccc3Br)=NN2C(C)=O)cc1` (stereo not given) has a cytotoxicity at 10 µM of 3.56%.
`Cc1noc(C)c1CN1CCn2nc(CCC(=O)N3CCCC3)cc2C1` showed a cytotoxicity at 10 µM of -4.52%.
Work on `CCOc1cc(CNCC2CN(C3CC3)CCO2)ccc1OC` (stereo not given) yielded a cytotoxicity at 10 µM of -5.95%.
For `Cc1nc(Nc2ccccn2)cc(C2CCCN2Cc2ncc[nH]2)n1` (stereo not given), the cytotoxicity at 10 µM was -3.11%.
In the case of `COCCNc1ccc(CNC(=O)C2COc3ccccc32)cc1` (stereo not given), the cytotoxicity at 10 µM was -13.9%.
With `COCc1cn(CC2CCN(Cc3nc(C)c[nH]3)CC2)nn1` the cytotoxicity at 10 µM was 0.622%.
Work on `Cc1ccc(NC(=O)N2CCC3(CCC(C(=O)N(C)C)O3)CC2)cc1` (stereo not given) yielded a cytotoxicity at 10 µM of -99.2%.
Work on `O=C1NCC2(CCCN(Cc3cccnc3)C2)Oc2ccccc21` (stereo not given) yielded a cytotoxicity at 10 µM of -24.1%.
Work on `CCOCC(=O)NCCCn1ccnc1-c1ccccc1` yielded a cytotoxicity at 10 µM of -1.11%.
`CCC(CO)N(Cc1ccco1)C(=O)c1sccc1NC(C)=O` (stereo not given) gave a cytotoxicity at 10 µM of 3.36%.
`N#Cc1c[nH]nc1NCc1ccc2c(c1)OCO2` showed a cytotoxicity at 10 µM of -8.75%.
In the case of `Cc1ccc(CN2CCn3c(C(=O)N(C)C)cnc3C2)cc1`, the cytotoxicity at 10 µM was -68.9%.
For `CCN1CCCC(CNC(=O)C2(c3cccc(Cl)c3)CC2)C1` (stereo not given), the cytotoxicity at 10 µM was -2.77%.
Work on `Cc1cccc(COC[C@]23COC[C@H]2CN(C(=O)c2ccsc2)C3)n1` yielded a cytotoxicity at 10 µM of -7.85%.
Work on `Cc1noc(C)c1CN1CCC2(CC1)C(c1ccccc1)CC(=O)N2C` (stereo not given) yielded a cytotoxicity at 10 µM of -105%.
Molecule `Cc1noc(C2CCC3(CCN(C(=O)c4ccn(C)n4)CC3)O2)n1` (stereo not given) has a cytotoxicity at 10 µM of 7.57%.
`CCNS(=O)(=O)c1cnccc1N1CCN(CCO)CC1` gave a cytotoxicity at 10 µM of 3.6%.
With `COc1ccc(-c2noc([C@@H](C)NC(=O)CC(C)C)c2C(=O)O)cc1` the cytotoxicity at 10 µM was 2.05%.
`CN(Cc1ccc2c(c1)OCCO2)Cc1nnnn1-c1ccccc1` gave a cytotoxicity at 10 µM of 20.5%.
`CCO[C@@H]1CC[C@H]2[C@H]1OCCN2C(=O)C1CCOCC1` gave a cytotoxicity at 10 µM of -19.8%.
Work on `COc1ccc(C(NC(=O)c2cccc[n+]2[O-])C2CC2)cc1` (stereo not given) yielded a cytotoxicity at 10 µM of 7.12%.
In the case of `CN(CCCNC(=O)Nc1ccc(C#N)cc1)CC(F)(F)F`, the cytotoxicity at 10 µM was -3%.
Work on `COc1ccc(NC(=O)Cn2cc(-c3ccccc3)ncc2=O)cn1` yielded a cytotoxicity at 10 µM of -4.73%.
`CCCn1nc(-c2nc(COc3ccccc3)no2)ccc1=O` showed a cytotoxicity at 10 µM of -2.74%.
`CC(C)CN1CCO[C@H]2CCN(c3cnccn3)CC[C@@H]21` gave a cytotoxicity at 10 µM of 2.31%.
For `COC(=O)CN1CC2(CCNCC2)COc2ccccc2S1(=O)=O`, the cytotoxicity at 10 µM was -11.7%.
In the case of `CCn1cc(NC(=O)CN2CCC(Oc3ccc(F)cc3)CC2)c(C)n1`, the cytotoxicity at 10 µM was 9.25%.
Work on `CC(c1ccccc1Cl)N(C)Cc1nc2c(cnn2C)c(=O)[nH]1` (stereo not given) yielded a cytotoxicity at 10 µM of -5.19%.
`O=C(C1CC1)N1CC[C@H](c2nnc(Cc3c[nH]c4ccccc34)o2)C1` showed a cytotoxicity at 10 µM of 4.09%.
For `CC(C)(C)c1n[nH]c(C2CN(CCc3ccncc3)CCO2)n1` (stereo not given), the cytotoxicity at 10 µM was -12.3%.
In the case of `CCOCC(=O)N1C[C@H]2CC[C@@H](C1)N(Cc1ccccn1)C2=O`, the cytotoxicity at 10 µM was 10.9%.
In the case of `CCn1nc(C)cc1C(=O)N1CCOc2ccc(OC)cc21`, the cytotoxicity at 10 µM was 14.3%.
With `CNC(=O)c1ccnc(CC2COc3c(cccc3OC)C2)c1` (stereo not given) the cytotoxicity at 10 µM was 3.77%.
Work on `CN1CC[C@H]2CN(C(=O)c3ccc4sc5c(c4c3)CCNC5=O)C[C@H]21` yielded a cytotoxicity at 10 µM of -0.193%.
`NS(=O)(=O)N1CCc2ccc(NC(=O)CC(F)(F)F)cc21` showed a cytotoxicity at 10 µM of 6.15%.
With `Cc1cccnc1C(=O)N1CCCC(Cc2cncc3ccccc23)C1` (stereo not given) the cytotoxicity at 10 µM was -18%.
Work on `COCCCC1CCCN(C(=O)CCc2cc(O)no2)C1` (stereo not given) yielded a cytotoxicity at 10 µM of 8.41%.
With `CNc1cc(C2CN(Cc3coc(C)n3)CCO2)nc(C)n1` (stereo not given) the cytotoxicity at 10 µM was -11.1%.
Molecule `CN(C(=O)COC1CCCCC1)C1CCN(CC2CCOC2)CC1` (stereo not given) has a cytotoxicity at 10 µM of 0.33%.
`Cc1nc(N)cc(N2CCCC(COc3cccc(F)c3)C2)n1` (stereo not given) gave a cytotoxicity at 10 µM of -1.53%.
`O=C(c1cccs1)N1CC[C@@H]2[C@H]1CCC(=O)N2c1ccccc1` gave a cytotoxicity at 10 µM of -97.5%.
`COc1cc(CNC(=O)N2CCCC2c2cc(C)no2)ccn1` (stereo not given) gave a cytotoxicity at 10 µM of 1.95%.
For `Cc1cc(C(=O)NCc2cccn2C)nn1C`, the cytotoxicity at 10 µM was 1.21%.
For `COc1ccc(F)cc1C(C(=O)O)N1CCCN(C2CCCC2)CC1` (stereo not given), the cytotoxicity at 10 µM was -8.63%.
`CCc1nnc2ccc(N3CCN(S(=O)(=O)c4ccc(C)s4)CC3)nn12` showed a cytotoxicity at 10 µM of 1.5%.
Molecule `c1cnc2c(c1)CN(C1CCOC1)CCN2CC1CC1` (stereo not given) has a cytotoxicity at 10 µM of 4.92%.
For `COc1cccc(-c2ncc3c(n2)N(C)CCN(CCN(C)C)C3=O)c1`, the cytotoxicity at 10 µM was -12.2%.
`CC[C@H]1N(Cc2ccc(OC)cc2)CCC[C@]12CCC(=O)N2C` showed a cytotoxicity at 10 µM of -5.6%.
In the case of `Cc1nc[nH]c1CN1CCCC(CNC(=O)c2ccncn2)C1` (stereo not given), the cytotoxicity at 10 µM was -0.334%.
`COc1ccc(CN2CCCC2)cc1Oc1ccc2c(c1)CC(CN)O2` (stereo not given) gave a cytotoxicity at 10 µM of -10.5%.
For `CNC(=O)C(C)(C)NC(=O)c1cc(COc2ccccc2OC)[nH]n1`, the cytotoxicity at 10 µM was 1.6%.
`CS(=O)(=O)N1CCC(c2nnc(Cn3ccnc3)n2C2CC2)CC1` gave a cytotoxicity at 10 µM of -1.24%.
With `N#Cc1ccccc1CN(CC(N)=O)C1CCCC1` the cytotoxicity at 10 µM was 10.4%.
`CNC(=O)CCN1CCC(c2nnc(Cn3cccn3)n2C2CC2)CC1` gave a cytotoxicity at 10 µM of 1.53%.
For `CCn1cc(S(=O)(=O)Nc2ccc3[nH]c(C4CCC4)nc3c2)cn1`, the cytotoxicity at 10 µM was 1.45%.
For `Cc1cc(C(=O)N2CCOC(c3nc(C)n[nH]3)C2)[nH]n1` (stereo not given), the cytotoxicity at 10 µM was -11.7%.
Molecule `CC(C(=O)N1CCCC1)N1CCC(c2nccn2CC2CCC2)CC1` (stereo not given) has a cytotoxicity at 10 µM of -1.96%.
Work on `O=C(NCCCn1cccn1)NCC(c1ccco1)N1CCCC1` (stereo not given) yielded a cytotoxicity at 10 µM of -13.3%.
Molecule `O=C(N[C@]12CC1CN(C(=O)c1ccco1)C2)c1ccco1` (stereo not given in full) has a cytotoxicity at 10 µM of -0.479%.
With `CC(C)CC(NC(=O)c1cccc(F)c1F)C(=O)Nc1cc[nH]n1` (stereo not given) the cytotoxicity at 10 µM was -7.82%.
For `CC(C)NS(=O)(=O)c1cc(C(=O)O)cc(-c2ccc3c(c2)OCCO3)c1`, the cytotoxicity at 10 µM was -2.34%.
In the case of `CCc1ccc(C(C)NC(=O)CN(C)Cc2ccc(C)o2)cc1` (stereo not given), the cytotoxicity at 10 µM was 18.4%.
With `CN(Cc1nc(-c2ccoc2)no1)C1CCCN(c2cccnn2)C1` (stereo not given) the cytotoxicity at 10 µM was -14.8%.
Work on `CC(=O)N1CCC2(CC1)COCCN2Cc1ccc(F)cc1` yielded a cytotoxicity at 10 µM of 5.69%.
In the case of `CC(C)NC(=O)N1C[C@H](OCc2cccnc2)[C@H]2COC[C@H]21`, the cytotoxicity at 10 µM was 6.43%.
`CC1CS(=O)(=O)CCN1CCCc1ccc(C(F)(F)F)cc1` (stereo not given) gave a cytotoxicity at 10 µM of 0.715%.
With `N[C@@H]1c2ccccc2C2(CCN(c3ccc(C(F)(F)F)cn3)CC2)[C@H]1O` the cytotoxicity at 10 µM was -5.78%.
`COC(=O)CN(Cc1ccccc1C)C(=O)C1CCC1` gave a cytotoxicity at 10 µM of -3.64%.
Molecule `NC(=O)CN1CCC(C(=O)NCc2ccc3c(c2)OCCCO3)CC1` has a cytotoxicity at 10 µM of -6.42%.
In the case of `CC(C)c1nc(CN(C)Cc2ccc(F)cc2)cs1`, the cytotoxicity at 10 µM was -8.81%.
`CC(C)c1ncncc1C(=O)N1CCCN(Cc2cccs2)CC1` showed a cytotoxicity at 10 µM of -7.42%.
